HUVEC prolif 384 = inhibitors of HUVEC proliferation, primary screen, cell-based, 384-well. CellTiter-Glo luminescence, 72 h; active compounds read low. viability, % at 10 µM (by protocol). actives 1.1% (n = 86,000);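 active = viability at or below 30%; inactive = viability above 30%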;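 also: 100% = median luminescence of DMSO-only cell control wells on each plate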
H69AR growth 86K = proliferation blockers of H69AR lung cancer cells, primary screen, cell-based, human, 86K library; H69AR lung tumor viability, ATP luminescence, 72 h; active compounds read low; viability, % at 10 µM; actives 6% (n = 85,000);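 active = viability at or below 40%; inactive = viability above 40%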;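 also: multidrug resistant small cell line overexpressing MRP-1 efflux transporter; 100% = mean luminescence of untreated control wells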
ERa coact pot = enhancers of ERα–SRC-1 coactivator binding, primary screen, biochemical, TR-FRET, ERα LBD, low estradiol; Estrogen receptor (Homo sapiens), P03372; TR-FRET ERalpha-LBD/SRC-Cy5 coactivator binding, 2 h; 100 = basal binding, no effect; coactivator binding (% of control), % at 25.6 µM; actives 1.3% (n = 86,000); AID 639, 2007; in the data active = activity above about 200%;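 also: binding measured in presence of low estradiol as agonist stimulus; 0% = peptide alone without receptor and 100% = receptor with peptide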
Target sequence (P03372 whole entry, looked up, the tested form may be a part): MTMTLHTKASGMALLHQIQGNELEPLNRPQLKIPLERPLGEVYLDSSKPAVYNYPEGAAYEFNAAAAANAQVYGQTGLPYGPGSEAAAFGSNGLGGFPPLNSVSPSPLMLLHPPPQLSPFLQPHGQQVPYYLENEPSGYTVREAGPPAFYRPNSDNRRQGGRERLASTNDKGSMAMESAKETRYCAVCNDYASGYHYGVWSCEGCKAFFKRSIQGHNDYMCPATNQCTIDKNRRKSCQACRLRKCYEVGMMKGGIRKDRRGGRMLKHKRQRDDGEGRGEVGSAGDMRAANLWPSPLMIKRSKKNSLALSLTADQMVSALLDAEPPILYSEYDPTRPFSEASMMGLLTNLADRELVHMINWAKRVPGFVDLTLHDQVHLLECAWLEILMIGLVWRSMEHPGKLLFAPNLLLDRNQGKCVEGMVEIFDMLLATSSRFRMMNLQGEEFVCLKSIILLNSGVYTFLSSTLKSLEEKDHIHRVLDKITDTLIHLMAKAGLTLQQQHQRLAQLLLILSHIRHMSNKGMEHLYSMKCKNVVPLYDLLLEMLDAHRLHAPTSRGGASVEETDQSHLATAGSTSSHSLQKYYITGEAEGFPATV
ERb coact inh = inhibitors of ERβ-SRC1 coactivator interaction, primary screen, biochemical, TR-FRET, ERβ LBD, SRC-1 peptide | Estrogen receptor beta (Homo sapiens), Q92731 | TR-FRET ER-beta LBD / SRC1-Cy5 peptide binding; receptor agonist-loaded with 1 µM estradiol | inhibition, % at 25.6 µM | actives 1.3% (n = 86,000);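 active = compounds whose percent inhibition of the receptor-coactivator binding signal exceeds about 50% in the single-dose screen, limit read from the data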;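 also: 0% = receptor plus peptide wells without compound and 100% = peptide-only wells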
Fibroblast inh = antiproliferative effect on LL 47 fibroblasts – human, LL 47 cells, CellTiter-Glo luminescence, primary screen; actives 1.1% (n = 85,000); LL 47 human lung fibroblast viability, ATP luminescence; active compounds read low; AID 719, 2007; viability, % at 10 µM;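 active = viability at or below 50% in the single dose screen; inactive = viability above 50%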;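 also: compound exposure lasted 72 h before the ATP readout; 100% = median luminescence of untreated cell-only wells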
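Test system: LL 47 human lung fibroblasts / Incubation: 72 h compound exposure at 37 °C after overnight plating / Technique: luminescent ATP detection, CellTiter-Glo / Compound dosing: 0.1% DMSO in all compound wells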
ERa coact inh = ERα–SRC-1 coactivator interaction inhibitors, primary screen, biochemical, TR-FRET, ERα LBD, estradiol-bound | Estrogen receptor (Homo sapiens), P03372 | TR-FRET ER-alpha LBD / SRC-1 peptide | inhibition, % at 25.6 µM | actives 1.7% (n = 86,000); in the data active = inhibition above about 50%;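 also: 0% = receptor plus peptide control and 100% = peptide only without receptor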
The depositor's hits bear a star; · = not tested or not shown; [ ] = remark or other dose. A selection: hits, their analogues and other compounds. The true share with any hit is near 9.2%.

SMILES	HUVEC prolif 384	H69AR growth 86K	ERa coact pot	ERb coact inh	Fibroblast inh	ERa coact inh
COc1ccc(-c2cc(-c3cccs3)c(C#N)c(SCC(=O)NCc3ccco3)n2)cc1	52	22*	177	39	57	54*
Cc1ccc2nc(C3CCN(CC(=O)N4CCCCCC4)CC3)[nH]c2c1	88	89	92	5	97	9
CC1CCN(Cc2nc3c(c(=O)n(C)c(=O)n3C)n2CCN2CCOCC2)CC1	98	97	83	-5	95	-1
Cc1nn(C)c(C)c1CN(C)S(=O)(=O)c1ccc2ccccc2c1	91	98	93	-3	93	17
C[C@H](Nc1ncnc2sc3c(c12)CCC3)C(=O)O	96	99	100	-8	100	-5
COc1ccc(-c2cc(C(F)(F)F)nc(N3CCN(Cc4ccccc4)CC3)n2)cc1OC	94	103	104	-7	100	-4
Cc1ccc(S(=O)(=O)N2CCSC2c2ccco2)cc1 (configuration not stated)	103	84	88	9	90	7
O=C(Nc1ccc2c(c1)nc1n2CCN(C2CCCCC2)C1)c1ccco1	88	77	43	53*	109	61*
CCOC(=O)c1c(N)sn(-c2ccccc2)c1=S	116	95	590*[fluorescence artefact?]	-2	106	-5
Brc1cc(Br)c2nc(-c3cccs3)ccc2c1	71	80	241*[fluorescence artefact?]	-5	94	0
N#CC(C#N)=c1ccc2c(c1)NC1(CCCCC1)N=2	28*	1.1*	100	-7	7.4*	-72
COc1ccc(C2=CSC(/N=C/c3ccc(F)cc3)=NN2)cc1	105	87	54	-7	95	-1
Cn1nc([N+](=O)[O-])nc1Oc1ccccc1	88	97	94	-2	98	16
O=C1c2ccccc2C(=O)N1Cc1nn2c(-c3ccc(Cl)cc3)nnc2s1	70	90	383*[fluorescence artefact?]	26	94	46
COc1ccc2[nH]c(C)c(CN3CCCC(C)C3)c(=O)c2c1 (configuration not stated)	103	86	96	3	104	-3
CCC(Sc1nc2sc(C(=O)OC)c(C)c2c(=O)n1N)C(=O)N(CC)CC (configuration not stated)	87	19*	113	-6	96	-11
Brc1ccc2c(c1)c1nc3ccccc3nc1n2CCN1CCOCC1	51	66	99	45	60	56*[fluorescence artefact?]
Cc1ccc2[nH]c(C)c(/C=N/Nc3nc4ccccc4s3)c2c1	42	4.6*	90	-3	63	-3
Cc1ccc(S(=O)(=O)Nc2nc3ccccc3nc2NCc2ccco2)cc1	80	36*	85	24	82	13
COc1ccccc1C1CC(=O)NC(C)=C1C(=O)OCC1CCCO1 (configuration not stated)	112	91	95	8	100	10
COc1ccccc1OC(C)C(=O)Nc1nc(-c2ccc(S(=O)(=O)N3CCOCC3)cc2)cs1 (configuration not stated)	99	82	263*[fluorescence artefact?]	8	97	1
Cc1ccc2nc(-c3cccc(NC(=O)c4ccco4)c3)[nH]c2c1	60	21*	95	-3	·	2
Cc1cccn2c(=O)c3cc(C#N)c(=NC(=O)c4ccccc4)n(Cc4ccco4)c3nc12	78	49	177	41	90	63*[fluorescence artefact?]
Cc1cc(OCCOCCNC(C)C)cc(C)c1Cl	81	28*	104	-14	90	5
CCOC(=O)c1sc(NC(=O)C2CCCO2)c(C(=O)OCC)c1C (configuration not stated)	99	90	73	49	103	57*
SMILES	HUVEC prolif 384	H69AR growth 86K	ERa coact pot	ERb coact inh	Fibroblast inh	ERa coact inh
CCC(C)(C)NC(=O)C(c1ccc(C)o1)N(Cc1cccs1)C(=O)Cn1nnc2ccccc21 (configuration not stated)	79	49	109	-3	43*	4
Cc1ccc2[nH]c(=O)c(CN(CCCN3CCOCC3)C(=O)NC3CCCCC3)cc2c1	85	63	113	-6	99	0
COc1ccccc1NC(=O)NC(N)=O	93	84	103	74*	94	6
Cc1ccc(C)c(NC(=O)Cn2nc(C)c3ccccc3c2=O)c1	94	82	296*[fluorescence artefact?]	3	103	18
COC(=O)c1c(C)oc2c1cc(NS(=O)(=O)c1cccs1)c1ccccc12	53	20*	84	5	86	8
O=C(Nc1ccc(S(=O)(=O)N2CCCCC2)cc1)c1ccccc1Cl	122	78	97	4	99	-6
CCOC(=O)Cc1csc(NC(=O)Cc2cccs2)n1	98	101	19	75*	98	90*[fluorescence artefact?]
O=C(O)CCC(=O)Nc1ccc(N2CCCCCC2)cc1	95	84	86	5	91	3
Cc1ccc(-n2ncc3c(=O)[nH]c(SCC(=O)N4CCOCC4)nc32)cc1	91	56	108	-10	90	-4
CCN(CC)Cc1c(O)ccc2occ(C(=O)c3ccc(OC)cc3)c12	81	81	113	-3	90	0
Cc1nn(-c2ccccc2)c(C)c1C(=O)OCC(=O)N1CC(=O)Nc2ccccc21	87	83	101	-22	103	-17
CCn1cc(C(=O)NC2CCc3ccccc32)c(=O)c2ccc(C)nc21 (configuration not stated)	102	96	425*[fluorescence artefact?]	15	103	-10
CC(=O)NC1=NN(C(C)=O)C(C)(CS(=O)(=O)c2ccc(Cl)cc2)S1 (configuration not stated)	106	99	102	-9	97	-11
O=C(Nc1ccc(Br)cc1)c1ccc(N2C(=O)C3CC=C(Cl)CC3C2=O)cc1 (configuration not stated)	36	25*	112	2	92	4
O=C(Nc1cccc(C(F)(F)F)c1)c1cc2ncc(Br)cn2n1	100	83	124	47	97	45
CCN(CC)CCNc1nc2cc(OC)c(OC)cc2c2nc(-c3ccccc3)nn12	11*	15*	108	-5	2.7*	5
Cc1cc(C)cc(NS(=O)(=O)c2ccc3oc(=O)ccc3c2)c1	92	103	97	-1	96	4

Assay outcomes as filed in PubChem BioAssay.
